Screening results (PubChem)
MC4R antagonist: human MC4R antagonism in cAMP assay | P32245 | inhibition, % at 6.5 µM | AID 540295 | hit rate 0.48% among 360,000 | MC4R-expressing cells, MTII-stimulated cAMP, LANCE TR-FRET;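 active means inhibition above its plate's cutoff, the mean of tested wells on that plate plus 3 SD, cut at about 29% in these data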;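 further: 0% = Melanotan II alone and 100% = Melanotan II plus saturating MCL0020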
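Material – human MC4R-expressing U2OS cells · Repeats – no replicates · Detection – TR-FRET with Eu-cAMP and labeled anti-cAMP, 671 nm · Times – compound 30 min, challenge 1 h, detection 1 h · Compound – single nominal compound dose of 6.5 µM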
AHR activator: activates the human aryl hydrocarbon receptor. AHR-responsive luciferase reporter cells, luminescence. activation, % at 5 µM. hit rate 2.5% among 320,000; in the data active means activation above about 47%;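 further: 0% = vehicle wells and 100% = reference agonist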
Target sequence (P35869 whole entry, looked up): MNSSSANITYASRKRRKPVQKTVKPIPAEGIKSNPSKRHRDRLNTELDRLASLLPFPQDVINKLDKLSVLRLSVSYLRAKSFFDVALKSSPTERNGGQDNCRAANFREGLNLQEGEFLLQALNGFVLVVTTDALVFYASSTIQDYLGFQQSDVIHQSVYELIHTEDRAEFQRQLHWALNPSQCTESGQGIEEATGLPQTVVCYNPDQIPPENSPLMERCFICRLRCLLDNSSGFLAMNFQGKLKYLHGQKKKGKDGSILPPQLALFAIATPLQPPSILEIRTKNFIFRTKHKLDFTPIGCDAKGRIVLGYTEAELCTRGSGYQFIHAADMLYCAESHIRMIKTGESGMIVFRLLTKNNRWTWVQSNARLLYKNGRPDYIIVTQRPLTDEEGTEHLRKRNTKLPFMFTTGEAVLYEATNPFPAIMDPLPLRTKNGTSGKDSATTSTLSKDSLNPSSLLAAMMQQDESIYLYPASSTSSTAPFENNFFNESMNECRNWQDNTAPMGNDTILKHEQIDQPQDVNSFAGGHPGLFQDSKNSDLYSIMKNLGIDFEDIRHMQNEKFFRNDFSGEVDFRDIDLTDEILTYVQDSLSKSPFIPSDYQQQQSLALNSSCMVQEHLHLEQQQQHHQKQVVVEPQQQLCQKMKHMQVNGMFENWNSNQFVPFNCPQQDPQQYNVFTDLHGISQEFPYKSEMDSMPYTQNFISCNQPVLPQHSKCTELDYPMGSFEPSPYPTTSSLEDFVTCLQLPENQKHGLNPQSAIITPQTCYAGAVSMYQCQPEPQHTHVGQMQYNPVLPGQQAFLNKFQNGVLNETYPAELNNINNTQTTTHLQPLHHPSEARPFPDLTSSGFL
GAA850 FXN act: increases GAA850 frataxin promoter reporter activity | HEK293 lucGAA850 FXN promoter luciferase reporter, 24 h; percent of 10 µM SAHA response | activation, % at 6 µM | hit rate 0.56% among 360,000;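 active means activation above the average of all compounds screened plus 3 SD, cutoff fixed separately per campaign, cut at about 7.5% in these data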;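 further: 0% = DMSO wells and 100% = 10 µM SAHA wells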
HTR2A ag: agonists of mouse serotonin 5-HT2A receptor (HTR2A). activation, % at 7.6 µM. hit rate 0.66% among 360,000. P35363. CHO-K1 mHTR2A beta-arrestin complementation, luminescence; percent of 30 µM serotonin response. AID 624169;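 active means activation above a run cutoff, the mean activation of all tested compounds plus 3 SD, cut at about 14% in these data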;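 further: 0% = plate median of compound wells and 100% = 30 µM serotonin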
MC4R ag barr: agonists of human melanocortin 4 receptor (MC4R) beta-arrestin | hit rate 0.98% among 360,000 | AID 540308 | activation, % at 8.9 µM | P32245 | U2OS MC4R beta-arrestin complementation, luminescence; percent of melanotan II response, DMSO zero;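 active means activation above a per-plate cutoff, the mean activation of sample wells on that plate plus 3 SD, cut at about 8% in these data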
AHR act cf: human AHR activation, confirmation. hit rate 87% among 2,300. activation, % at 9 µM. human cells, AHR-responsive luciferase reporter, luminescence. AID 2845. shares compounds with AHR activator; in the data active means activation above about 49%;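 further: HepG2 hepatoma cells carrying a DRE-driven firefly luciferase reporter; 0% = vehicle wells and 100% = reference agonist wells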
PXR counter: PXR activation, counter-screen for AHR activators; shares compounds with AHR activator; activation, % at 11.6 µM; cell-based PXR reporter, luciferase luminescence; hit rate 88% among 2,300; in the data active means activation above about 11%;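 further: human hepatoma DPX-2 cells expressing full-length human PXR; 0% = DMSO and 100% = reference agonist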
Starred values were filed as active, the others as inactive. An excerpt weighted towards active compounds, which were near 4.7% of everything screened.

Screening O=C(NCC1OCCc2ccccc21)c1ccco1 (stereo not given) returned MC4R antagonist 6, AHR activator 86*, GAA850 FXN act 4, HTR2A ag 4, MC4R ag barr -1, AHR act cf 129* and PXR counter 14*.
Cc1ccc(-c2cc(-c3cccs3)[nH]n2)c(O)c1 was read as MC4R antagonist 1, AHR activator 109*, GAA850 FXN act 1, HTR2A ag -3, MC4R ag barr 2 and AHR act cf 118*.
Cc1[nH]c2ccccc2c1C(=O)C(=O)NCc1nnnn1-c1ccc(F)c(F)c1 was read as MC4R antagonist -13, GAA850 FXN act 1, HTR2A ag 1 and MC4R ag barr 0.
For COc1ccc(-c2csc(Nc3cccc(C)n3)n2)cc1 the results were MC4R antagonist 1, AHR activator 88*, GAA850 FXN act 7, HTR2A ag 12, MC4R ag barr 1, AHR act cf 97* and PXR counter 19*.
Screening N/C(=N\OC(=O)c1cc(Cl)ccc1Cl)c1ccccn1 returned MC4R antagonist 1, AHR activator 122*, GAA850 FXN act 0, HTR2A ag -1, MC4R ag barr -1, AHR act cf 64* and PXR counter 17*.
Screening CCn1nc(C)cc1C(=O)NC1CCCc2c1cnn2-c1cc(F)cc(F)c1 (stereo not given) returned MC4R antagonist 8, GAA850 FXN act -1, HTR2A ag -5 and MC4R ag barr -2.
For O=C(Nc1ccc(Cl)cc1)c1sccc1-n1cccc1 the results were MC4R antagonist 4, AHR activator 138*, GAA850 FXN act 3, HTR2A ag -3, MC4R ag barr 1, AHR act cf 145* and PXR counter 28*.
Cc1ccc(NC(=S)Nc2cc(-c3ccccc3)[nH]n2)cc1Cl was read as MC4R antagonist 11, AHR activator 94*, GAA850 FXN act 3, HTR2A ag -7, MC4R ag barr 8.9*, AHR act cf 103* and PXR counter 37*.
c1ccc(-c2nc3c(ccc4ccccc43)[nH]2)nc1 was read as MC4R antagonist 2, AHR activator 95*, GAA850 FXN act 1, HTR2A ag -3, MC4R ag barr -1, AHR act cf 138* and PXR counter 11*.
CCN(CC)C(=O)C1=C(C)N(Cc2ccc(F)cc2)C(=O)C(CC(=O)NCCCN(C)C)C1 (stereo not given) was read as MC4R antagonist 5, GAA850 FXN act -1, HTR2A ag 0 and MC4R ag barr -3.
NC(=O)c1ccc(NC(=O)COC(=O)C2CCN(S(=O)(=O)c3cccs3)CC2)cc1 was read as MC4R antagonist 5, AHR activator -1, GAA850 FXN act -1, HTR2A ag -6 and MC4R ag barr -2.
For CCOCc1nnc(NC(=O)c2cc(OC)c(OC)c(OC)c2)s1 the results were MC4R antagonist -7, AHR activator 10, GAA850 FXN act -1, HTR2A ag 5 and MC4R ag barr 1.
`c1ccc(C[C@H]2CNCCN2CC2(c3ccccc3)CC2)cc1` gave MC4R antagonist 6, AHR activator 0, GAA850 FXN act 0, HTR2A ag -7 and MC4R ag barr -1.
Screening COc1ccc(NC(=O)c2cc3c([nH]c4ccccc43)c(C)n2)cc1 returned MC4R antagonist 2, AHR activator 85*, GAA850 FXN act 2, HTR2A ag 0, MC4R ag barr -2, AHR act cf 88* and PXR counter 15*.
COCCNC(=O)C1CCCN(Cc2ccc(-c3ccccc3)cc2)CC1 (stereo not given) was read as MC4R antagonist -4, GAA850 FXN act -1, HTR2A ag -6 and MC4R ag barr 0.
Cc1ccc(-c2csc(=Nc3cccnc3)n2CCCn2ccnc2)cc1C was read as MC4R antagonist 5, AHR activator 31, GAA850 FXN act -6, HTR2A ag -2 and MC4R ag barr -1.
c1ccc(Sc2ncnc3ccccc23)cc1 was read as MC4R antagonist -5, AHR activator -1, GAA850 FXN act 0, HTR2A ag 7 and MC4R ag barr 0.
`CC(=O)Nc1cccc(-c2nc3ccc(NC(C)=O)cc3s2)c1` gave MC4R antagonist 5, AHR activator 4, GAA850 FXN act 5, HTR2A ag 7 and MC4R ag barr 0.
`COc1cc2c(cc1NC(=O)Nc1ccc(C)cc1)oc1ccccc12` gave MC4R antagonist 17, AHR activator 87*, GAA850 FXN act 2, HTR2A ag -2, MC4R ag barr 3 and AHR act cf 98*.
For N#Cc1c(SCC(N)=O)nsc1SCc1ccccc1Cl the results were MC4R antagonist 9, AHR activator 101*, GAA850 FXN act 2, HTR2A ag 4, MC4R ag barr 2, AHR act cf 83* and PXR counter 22*.
Cc1cccc(-c2nc(S(=O)(=O)c3ccc(F)cc3)c(NCCCN3CCOCC3)o2)c1 was read as MC4R antagonist 7, AHR activator 7, GAA850 FXN act 0, HTR2A ag -10 and MC4R ag barr -2.
Screening CNC[C@H](Cc1cccc2ccccc12)NC[C@H](CCSC)NCC1CCC(C(C)(C)C)CC1 (stereo not given in full) returned AHR activator 2.
Screening O=C1c2ccccc2-n2c1nc1ccccc1c2=O returned MC4R antagonist -21, AHR activator 108*, GAA850 FXN act 2, HTR2A ag 0, MC4R ag barr -1, AHR act cf 155* and PXR counter 30*.
Fc1ccc(-c2cnn3c(-c4cccs4)ccnc23)cc1 was read as MC4R antagonist -1, GAA850 FXN act 7, HTR2A ag 1 and MC4R ag barr 2.
For Cc1ccccc1Nc1n[nH]c(C)c1[N+](=O)[O-] the results were MC4R antagonist -4, AHR activator 80*, GAA850 FXN act 2, HTR2A ag 0, MC4R ag barr -2, AHR act cf 106* and PXR counter 22*.
Screening CCS(=O)(=O)N1Cc2ccccc2CC1C(=O)Nc1ccc(F)cc1 (stereo not given) returned MC4R antagonist 5, AHR activator 2, GAA850 FXN act 3, HTR2A ag -1 and MC4R ag barr 0.
`Cc1nc(/N=C\N(C)C)sc1C(=O)Nc1ccccc1` gave MC4R antagonist 9, AHR activator 108*, GAA850 FXN act 0, HTR2A ag 2, MC4R ag barr 2, AHR act cf 130* and PXR counter 11*.
`Cc1cc(N/C=C/C(=O)c2ccccc2)ccc1Br` gave MC4R antagonist 4, AHR activator 94*, GAA850 FXN act 2, HTR2A ag 3, MC4R ag barr 2, AHR act cf 108* and PXR counter 11*.
